ChEMBL document CHEMBL1154129, “Cytotoxic polyketides from a marine-derived fungus Aspergillus glaucus” (J Nat Prod, 2008)
Active and inactive are the calls of the source. No cut-off for these calls is given here.

Experiments:
Type in all cases: functional, cell-based
A549 [1] = assay: Cytotoxicity against human A549 cells after 24 hrs by SRB assay; settings: A549, 24 h
Outline: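 A-549 cells plated at 2 × 10^5 cells/mL, then compounds added in MeOH (2 µL per well) at several concentrations for 24 h. Cells fixed with 12% trichloroacetic acid, stained with 0.4% SRB, absorbance read at 515 nm. IC50 taken from the linear portion of log dose–response curves.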

HL-60 [2] = assay: Cytotoxicity against human HL60 cells after 72 hrs by MTT assay; settings: HL-60, 72 h
Outline: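 HL60 grown in RPMI-1640 with 10% FBS at 37 °C, 5% CO2. Seeded at 5 × 10^4 cells/mL, allowed 24 h, then given compounds in MeOH (2 µL per well) at several concentrations for 72 h. MTT (5 mg/mL stock) added for 4 h, formazan dissolved in DMSO, absorbance read at 540 nm. IC50 taken from the linear portion of log dose–response curves.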

HL-60 [3] = assay: Cytotoxicity against human HL60 cells at 100 uM after 72 hrs by MTT assay
A549 [4] = assay: Cytotoxicity against human A549 cells at 100 uM after 24 hrs by SRB assay

| SMILES | IC50 (A549 [1]) [µM] | IC50 (HL-60 [2]) [µM] | Activity (HL-60 [3]) | Activity (A549 [4]) |
| --- | --- | --- | --- | --- |
| COc1cc(O)cc2c1C(=O)c1c(O)cc(C)c3oc(=O)c(C(=O)c4c(C)cc(O)cc4O)c-2c13 [ASPERGIOLIDE B] | 0.24 | 0.51 | – | – |
| COc1cc(O[C@H]2O[C@H](CO)[C@@H](O)[C@H]2O)cc2cccc(O)c12 | – | – | inactive | inactive |
| COc1cc(O[C@H]2O[C@H](CO)[C@@H](O)[C@H]2O)cc2cc(C)cc(O)c12 | – | – | inactive | inactive |
| COc1cc(O[C@H]2O[C@H](CO)[C@@H](O)[C@H]2O)cc2cc(C)c(C(C)=O)c(O)c12 | – | – | inactive | inactive |
| COc1cc(O)c2c(c1)[C@H]([C@H]1c3cc(C)cc(O)c3C(=O)c3c(O)cc(O)cc31)c1cc(C)cc(O)c1C2=O (relative stereo) | 14.2 | 44 | – | – |
| COc1cc(O)c2c(c1)[C@@H]([C@H]1c3cc(C)cc(O)c3C(=O)c3c(O)cc(O)cc31)c1cc(C)cc(O)c1C2=O (relative stereo) | 9.2 | 7.8 | – | – |
| COc1cc(O)cc2c1C(=O)c1c(cc(C)c(C(=O)OC[C@H](O)CO)c1O)C2=O | – | – | inactive | inactive |
| COc1cc(O)cc2cc3c(c(O)c12)C(=O)C[C@@H](C)[C@@H]3O | – | – | inactive | inactive |
